# Results published in PubChem BioAssay.
# Active and inactive are the calls of the source.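 The calls were made as follows, unless noted: active = inhibition above 20% together with a positive visual image hit; inconclusive = visual image hit but inhibition not above 20%; inactive = no visual image hit.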
# Legend:
# [1] = inhibitors of TNFa-induced NFkB p65 translocation, primary screen, imaging, HUVEC, MLSMR starter and 10KST1 sets (AID 438); settings: HUVEC TNFa-induced p65 nuclear translocation; cell count: measured here: nuclei count (cytotoxicity indicator), at 2.08 µM; inhibition: at 2 µM, stronger effect = higher value, 0% TNFa-plus-vehicle, 100% no-TNFa wells;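 also: compound added about 3h40 before a 20 min TNFalpha stimulation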;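 as to inhibition: signal is the nuclear over cytoplasmic p65 intensity ratio per well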
# [2] = reduction of polyQ htt aggregates in cells – imaging, exon1htt(103Q)mCFP cells, high-content imaging, primary screen (AID 483;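 active = visual image review flags a hit and inhibition of aggregation exceeds 20%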;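 also: compound exposure lasted 3 days before fixation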;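 as to nuclei count: percent of the per-plate median nuclei count of sample wells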); settings: exon1htt(103Q)mCFP cell line, aggregate imaging, at 2 µM; inhibition of aggregation: stronger effect = higher value; nuclei count: measured here: cell count, toxicity
# [3] = endothelial E-selectin expression blockers – imaging, HUVEC, immunofluorescence, MLSMR starter and 10KST1 sets, primary screen (AID 487;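 active = visually confirmed hit in the image check and inhibition above 20%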;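 as to inhibition: signal is fraction of cell area covered by stained E-selectin grains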;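 as to nuclei count: 100% = median nuclei count of all wells on the same plate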); settings: HUVEC TNFalpha-induced E-selectin immunofluorescence imaging, at 2 µM; inhibition: stronger effect = higher value; nuclei count: measured here: cell number, toxicity
# [4] = molecular target: Voltage-gated potassium channel subunit beta-2 (Rattus norvegicus) (UniProt P62483); experiment: inhibitors of rat Kvbeta2 reductase activity – biochemical, NADPH fluorescence, primary screen (AID 622;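 active = fluorescence slope higher than the sample average by over 3 SD, cut at about -0.22 in these data, passing the limit was not always enough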;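 also: slope of raw intensity against log time taken from 70 to 1610 s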); settings: recombinant KvBeta, 4-cyanobenzaldehyde reduction, at 10 µM, stronger effect = higher value
# [5] = molecular target: Voltage-gated potassium channel subunit beta-2 (Rattus norvegicus) (UniProt P62483); experiment: enhancers of rat Kvbeta2 NADPH turnover – biochemical, NADPH fluorescence, primary screen (AID 623;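 active = NADPH fluorescence slope more negative than the mean of all samples by about 3 SD, 99.7% confidence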;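 also: fluorescence intensity change per second fitted from 20 to 320 s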); settings: Recombinant KvBeta, NADPH fluorescence decrease slope, 10 min; at 10 µM; stronger effect = lower value
# [6] = molecular target: Muscarinic acetylcholine receptor M4 (Homo sapiens) (UniProt P08173); experiment: M4-linked GIRK flux change, two-sided – cell-based, HEK293 M4/GIRK, thallium flux, BTC-AM, M4 allosteric agonist project, primary screen (AID 625;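 active = fluorescence slope after compound addition differing from the mean of all tested samples at 99.7% confidence, mostly higher but some lower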;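 also: thallium influx through GIRK channels coupled to M4 in HEK293 cells with BTC-AM dye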); settings: at 10 µM, actives lie on both sides
# Summary of the method: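 System: HEK293 cells with M4 receptor and GIRK channels | Incubation: Cells overnight at 37 °C, BTC-AM loading 1 h, reads 2 min total | Technique: Kinetic BTC-AM fluorescence sampled at 1 Hz, 10 s pre-addition baseline | Measure: Post-addition slope, 15–24 s, of baseline-normalized fluorescence | Control set: Carbachol positive, DMSO negative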
# [7] = blockers of RIG-like receptor reporter activation – cell-based, Sendai virus stimulus, luciferase, 10K MLSCN set, TLR/RLR signaling modifier project, primary screen (AID 602276;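 active = inhibition at or above 50% at 10 µM; inactive = inhibition below 50%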;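 also: firefly luciferase from ISG56 promoter only with Renilla not read in this screen; 0% = Sendai virus plus DMSO and 100% = medium plus DMSO without virus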); settings: HEK293 RL24 IRF3 luciferase reporter, at 10 µM, stronger effect = higher value
# [8] = TLR3 IRF3 reporter activation blockers – cell-based, poly I:C stimulus, luciferase, 10K MLSCN set, primary screen (AID 602277;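 active = inhibition of the reporter signal at or above 50%; inactive = inhibition below 50%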); settings: HEK293-TLR3 RL24 IRF3 luciferase reporter, at 10 µM, stronger effect = higher value
# Sequence of Muscarinic acetylcholine receptor M4 (Homo sapiens) (P08173 whole entry, looked up): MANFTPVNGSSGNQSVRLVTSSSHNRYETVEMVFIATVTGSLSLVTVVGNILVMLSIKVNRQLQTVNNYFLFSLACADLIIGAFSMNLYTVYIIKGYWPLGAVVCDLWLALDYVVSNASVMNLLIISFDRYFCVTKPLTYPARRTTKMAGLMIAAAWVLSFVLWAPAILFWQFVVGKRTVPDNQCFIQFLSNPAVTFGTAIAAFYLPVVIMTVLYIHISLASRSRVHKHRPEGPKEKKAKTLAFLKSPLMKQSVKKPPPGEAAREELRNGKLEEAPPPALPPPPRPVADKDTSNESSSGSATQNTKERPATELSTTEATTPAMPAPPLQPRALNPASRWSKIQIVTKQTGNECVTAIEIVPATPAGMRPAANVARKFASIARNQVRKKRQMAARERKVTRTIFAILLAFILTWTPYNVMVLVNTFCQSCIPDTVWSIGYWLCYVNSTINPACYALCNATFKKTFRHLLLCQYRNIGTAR
# Sequence of Voltage-gated potassium channel subunit beta-2 (Rattus norvegicus) (P62483 whole entry, looked up): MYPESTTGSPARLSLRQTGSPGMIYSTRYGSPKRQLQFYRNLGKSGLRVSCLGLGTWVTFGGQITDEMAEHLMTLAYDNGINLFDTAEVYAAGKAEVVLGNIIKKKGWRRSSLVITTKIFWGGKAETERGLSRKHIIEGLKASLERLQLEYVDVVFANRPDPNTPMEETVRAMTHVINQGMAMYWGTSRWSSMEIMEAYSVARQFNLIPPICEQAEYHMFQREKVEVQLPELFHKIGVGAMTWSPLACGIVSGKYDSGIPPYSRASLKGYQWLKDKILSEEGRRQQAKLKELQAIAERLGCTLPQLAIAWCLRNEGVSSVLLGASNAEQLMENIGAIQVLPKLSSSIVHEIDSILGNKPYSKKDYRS
SMILES,cell count [1],inhibition [1],inhibition of aggregation [2],nuclei count [2],inhibition [3],nuclei count [3],fluorescence slope [4],NADPH fluorescence slope [5],fluorescence slope [6],inhibition [7],inhibition [8]
CCOC(=O)CSC1=Nc2ccccc2C2=NC(CC(=O)NCc3cccs3)C(=O)N12 (configuration not stated),224,7.2% (inactive),13.9% (inactive),81.6%,26% (inactive),78.1%,-0.572 (inactive),-5.5e-05 (inactive),0.00528 (inactive),0.227% (inactive),9.15% (inactive)
CC(=O)SCC(=O)N=c1sc2cc(F)ccc2n1C,491,1.1% (inactive),-2.8% (inactive),91.7%,3.4% (inactive),104%,-0.493 (inactive),4.8e-06 (inactive),0.00565 (inactive),3.65% (inactive),2.45% (inactive)
CC1=C(C(N)=O)C(c2ccc(Cl)cc2Cl)n2ncnc2N1 (configuration not stated),631,-2.5% (inactive),18.4% (inactive),105%,-129% (inactive),106%,-0.558 (inactive),2e-05 (inactive),0.00707 (inactive),29.3% (inactive),33.2% (inactive)
COc1cccc(-n2c(C)nc3c(cnn3-c3ccc(C)cc3)c2=O)c1,684,-5% (inactive),2.3% (inactive),111%,-67.2% (inactive),118%,-0.577 (inactive),2.9e-06 (inactive),0.00597 (inactive),-34.8% (inactive),-67.9% (inactive)
CC(C)(C)C(=O)N=C1SC2CS(=O)(=O)CC2N1c1ccc2c(c1)OCO2 (configuration not stated),454,5.8% (inactive),2% (inactive),96.6%,6.6% (inactive),132%,-0.546 (inactive),-4.1e-05 (inactive),0.0052 (inactive),-0.393% (inactive),7.75% (inactive)
Cc1cnnc2c1-c1nonc1CC2,347,2% (inactive),-17.8% (inactive),109%,5.6% (inactive),116%,-0.529 (inactive),3.9e-05 (inactive),0.00506 (inactive),17.8% (inactive),14.6% (inactive)
O=C(CCCn1c(=O)c2sccc2n(Cc2ccc(F)cc2)c1=O)NCc1ccco1,417,-9.3% (inactive),3% (inactive),92.5%,-40.1% (inactive),106%,-0.583 (inactive),-2.1e-06 (inactive),0.00594 (inactive),7.63% (inactive),15.5% (inactive)
N#CC1=C(N)N(c2ccccc2)C2=C(C(=O)CCC2)C1c1cccs1 (configuration not stated),610,0% (inactive),3.8% (inactive),108%,-53.5% (inactive),98.1%,-0.362 (inactive),-4.2e-05 (inactive),0.00595 (inactive),-12.6% (inactive),-9.24% (inactive)
Cc1ccc(C2CC(c3cccc(Br)c3)Nc3nnnn32)cc1 (configuration not stated),460,-10% (inactive),-4.9% (inactive),90.9%,-1.3% (inactive),79.9%,-0.579 (inactive),1.4e-05 (inactive),0.00604 (inactive),25.2% (inactive),26% (inactive)
CCOC(=O)c1sc(N2C(=O)C(O)=C(C(=O)c3ccco3)C2c2ccccc2)nc1C (configuration not stated),425,2.8% (inactive),9.3% (inactive),102%,-43.5% (inactive),97.4%,-0.37 (inactive),-5.7e-05 (inactive),0.00663 (inactive),6.84% (inactive),-6.96% (inactive)
Cc1ccccc1NC(=O)C1CCC(C)(C(=O)O)C1(C)C (configuration not stated),485,3.5% (inactive),1.6% (inactive),94.4%,-269% (inactive),109%,-0.581 (inactive),1.1e-05 (inactive),0.00574 (inactive),-5.54% (inactive),8.98% (inactive)
CCCn1cc(SCC(=O)NCc2ccco2)c2ccccc21,679,-25.2% (inactive),-35.4% (inactive),124%,20% (inactive),100%,-0.521 (inactive),9.7e-06 (inactive),0.00408 (inactive),13% (inactive),5.85% (inactive)
Cc1nc(-c2cnn(-c3ccccc3)c2)c2cc(C)oc2n1,312,-2.8% (inactive),10.4% (inactive),85.8%,-48.6% (inactive),159%,-0.572 (inactive),9.5e-07 (inactive),0.0027 (inactive),10.4% (inactive),-22.9% (inactive)
COc1ccc(N2CCN(C(=O)CSc3nnc(Cn4nnc5ccccc54)n3C)CC2)cc1,525,5.7% (inactive),-2.8% (inactive),103%,-48.7% (inactive),101%,-0.578 (inactive),-2.5e-05 (inactive),0.0066 (inactive),-9.14% (inactive),-5.63% (inactive)
Cc1ccc(S(=O)(=O)N2CCOCC2)cc1C(=O)OCC(=O)N1CCc2ccccc2C1,538,-12.2% (inactive),5.4% (inactive),98.4%,-184% (inactive),132%,-0.4 (inactive),5.8e-06 (inactive),0.00607 (inactive),4.57% (inactive),6.74% (inactive)
Cc1ccc(F)cc1NC(=O)c1cccc2nccnc12,532,-45.9% (inactive),-49.2% (inactive),13.4%,-61% (inactive),108%,-0.554 (inactive),2e-05 (inactive),0.00494 (inactive),-11.7% (inactive),-19.2% (inactive)
O=C(CN(c1ccccc1)S(=O)(=O)c1ccccc1)N1CCN(Cc2ccc3c(c2)OCO3)CC1,372,4% (inactive),-11.3% (inactive),122%,-23.4% (inactive),116%,-0.528 (inactive),-3.2e-05 (inactive),0.00412 (inactive),13.6% (inactive),21.8% (inactive)
O=C(NCCCN1CCCC1=O)c1cncc(Br)c1,394,-5.8% (inactive),14.1% (inactive),91.8%,54.5% (active),72.7%,-0.418 (inactive),-9.4e-05 (inactive),0.00605 (inactive),13.1% (inactive),24.3% (inactive)
O=C(CSc1nnc2scc(-c3ccccc3)n12)N1CCN(Cc2ccccc2)CC1,703,-24.5% (inactive),6.5% (inactive),110%,19.1% (inactive),91.4%,-0.5 (inactive),2.7e-06 (inactive),0.00675 (inactive),6.37% (inactive),7.98% (inactive)
COC(=O)c1ccc(-c2ccc(CNCC(O)c3ccccc3)o2)cc1 (configuration not stated),400,3.2% (inactive),-6% (inactive),111%,-27.1% (inactive),115%,-0.313 (inactive),-1.1e-05 (inactive),0.00598 (inactive),13.2% (inactive),13.8% (inactive)
COc1nc2ccc(C)cc2cc1-c1noc(-c2cccnc2)n1,243,-0.9% (inactive),3.8% (inactive),62.9%,-71.7% (inactive),109%,-0.456 (inactive),3.8e-06 (inactive),0.0055 (inactive),6.17% (inactive),-7.44% (inactive)
COc1cc(NC(=O)c2ccc(COCC(F)(F)F)o2)cc(OC)c1OC,753,-11.9% (inactive),-25% (inactive),116%,-71% (inactive),118%,-0.553 (inactive),-4.6e-05 (inactive),0.00529 (inactive),15.8% (inactive),24.7% (inactive)
CCOC(=O)N1CCC(N(C(=O)Nc2ccc(Cl)c(Cl)c2)C(C)CC)CC1 (configuration not stated),346,-3.2% (inactive),4.4% (inactive),120%,-44% (inactive),118%,-0.489 (inactive),-7.4e-06 (inactive),0.00507 (inactive),8.19% (inactive),-18.2% (inactive)
COc1cc2c(cc1OC)C(c1cc(OC)c(OC)c(OC)c1)NCC2 (configuration not stated),514,1.8% (inactive),10.4% (inactive),104%,-28.8% (inactive),102%,-0.546 (inactive),-2.1e-05 (inactive),0.00597 (inactive),15.4% (inactive),20.5% (inactive)
COc1ccccc1CNC(=O)C1CCN(S(=O)(=O)N2CCCCC2)CC1,571,-1.8% (inactive),4.5% (inactive),102%,-44.6% (inactive),89.6%,-0.426 (inactive),-3.4e-05 (inactive),0.00585 (inactive),14% (inactive),21.7% (inactive)
COc1ccc(N(CC(=O)Nc2ccccc2SC)S(C)(=O)=O)cc1OC,485,-15.7% (inactive),-12% (inactive),65.5%,-4.5% (inactive),102%,-0.468 (inactive),-9.7e-06 (inactive),0.00494 (inactive),19.9% (inactive),19.3% (inactive)
CSc1nnc(-c2cnccn2)n1C,679,-15.7% (inactive),-6.5% (inactive),121%,-73.6% (inactive),109%,-0.603 (inactive),-3.8e-06 (inactive),0.00641 (inactive),22.1% (inactive),25.7% (inactive)
